Test results reported in ChEMBL document CHEMBL1141192 (J Med Chem, 2005).
Values after ≈ are worked out from the molar mass of the structure shown.

Tests used:
Rattus norvegicus [1] = assay: Volume of distribution in rat at 3 mg/kg, po; format: ADME, organism-based; parameters: dose 3 mg/kg, route oral; conditions: in vivo
Outline: (§1)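 Compound at 3 mg/kg in 0.1% MC given po or iv to rats or dogs; plasma sampled at 0.25, 0.5, 1, 2, 4, 8 and 24 h; drug levels measured by HPLC.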

[2] = Oral bioavailability in rat at 3 mg/kg, po; format: ADME, organism-based; conditions: in vivo; outline: as §1
Adenosine kinase = Adenosine kinase (Homo sapiens, UniProt P55263); assay: Inhibitory activity against recombinant human adenosine kinase
[3] = AUC (0-24) in rat at 3 mg/kg, po; format: ADME, organism-based; parameters: time < 24 hr, dose 3 mg/kg, route oral; conditions: plasma
Callitrichinae = assay: Bradykinin-induced licking in male marmoset monkey; format: functional, Callithrix jacchus
Outline: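 Male marmosets (293–359 g), 4–6 per group, individually housed; dosed po at 0.1, 1.0 and 10 mg/kg in 0.1% MC (vehicle control). 60 min post-dose, 100 μL of 1 mM bradykinin in saline injected i.pl. into foot pad. Response scored 0–3 every 15 s for 15 min from video; ataxia, sedation, emesis monitored. Alternate foot pads, 2-week intervals.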

[4] = Time taken to achieve maximum concentration in rat at 3 mg/kg, po; format: ADME, organism-based; parameters: dose 3 mg/kg, route oral; conditions: in vivo; outline: as §1
Rattus norvegicus [5] = species: Rattus norvegicus; assay: Rotarod test in rat at 2 hrs; format: functional; conditions: Sprague-Dawley
Outline: (§2)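 Fasted male SD rats (94–104 g), n = 6 per dose group, given 10–300 mg/kg po in 0.1% MC after training on a 5 rpm rotorod; walking time recorded at 0, 0.5, 1, 2 and 5 h post-dose, 150 s cutoff.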

[6] = Half life at late phase in rat at 3 mg/kg, po; format: ADME, organism-based; parameters: dose 3 mg/kg, route oral; conditions: in vivo; outline: as §1
[7] = Time taken to achieve maximum concentration in dog at 3 mg/kg, po; format: ADME, organism-based, Canis lupus familiaris; parameters: dose 3 mg/kg, route oral; conditions: in vivo; outline: as §1
[8] = AUC (0-24) in dog at 3 mg/kg, po; format: ADME, organism-based, Canis lupus familiaris; parameters: time < 24 hr, dose 3 mg/kg, route oral; conditions: plasma
Rattus norvegicus [9] = assay: Hyperalgesia in male SD rat administered 2 hrs after carrageenan injection, analgesia tested at 5 hrs; format: functional; conditions: Sprague-Dawley
Outline: (§3)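 Fasted male SD rats (94–118 g); compound suspended in 0.1% MC, given orally at 1, 3 and 10 mg/kg either 1 h before (prophylactic) or 2 h after (therapeutic) intraplantar carrageenan (1%, 100 μL/paw). Mechanical threshold read by Randall-Selitto analgesimeter at 3, 4, 5 and 6 h post-carrageenan.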

Rattus norvegicus [10] = assay: Hyperalgesia in male SD rat administered 2 hrs after carrageenan injection, analgesia tested at 4 hrs; format: functional; conditions: Sprague-Dawley; outline: as §3
Rattus norvegicus [11] = assay: Hyperalgesia in male SD rat administered 1 hr before carrageenan injection, analgesia tested at 4 hrs; format: functional; conditions: Sprague-Dawley; outline: as §3
Rattus norvegicus [12] = assay: Hyperalgesia in male SD rat administered 1 hr before carrageenan injection, analgesia tested at 3 hrs; format: functional; conditions: Sprague-Dawley; outline: as §3
[13] = Maximum concentration in rat at 3 mg/kg, po; format: ADME, organism-based; parameters: dose 3 mg/kg, route oral; conditions: in vivo; outline: as §1
[14] = Clearance in rat at 3 mg/kg, po; format: ADME, organism-based; parameters: dose 3 mg/kg, route oral; conditions: in vivo; outline: as §1
Canis familiaris = assay: Volume of distribution in dog at 3 mg/kg, po; format: ADME, organism-based, Canis lupus familiaris; parameters: dose 3 mg/kg, route oral; conditions: in vivo; outline: as §1
Rattus norvegicus [15] = species: Rattus norvegicus; assay: Rotarod test in rat at 1 hr; format: functional; conditions: Sprague-Dawley; outline: as §2
[16] = Clearance in dog at 3 mg/kg, po; format: ADME, organism-based, Canis lupus familiaris; parameters: dose 3 mg/kg, route oral; conditions: in vivo; outline: as §1
Rattus norvegicus [17] = assay: Hyperalgesia in male SD rat administered 2 hrs after carrageenan injection, analgesia tested at 3 hrs; format: functional; conditions: Sprague-Dawley; outline: as §3
Rattus norvegicus [18] = assay: Hyperalgesia in male SD rat administered 1 hr before carrageenan injection, analgesia tested at 5 hrs; format: functional, Sprague-Dawley; outline: as §3
Rattus norvegicus [19] = species: Rattus norvegicus; assay: Rotarod test in rat at 0.5 hrs; format: functional; conditions: Sprague-Dawley; outline: as §2
[20] = Half life in dog at 3 mg/kg, po; format: ADME, organism-based, Canis lupus familiaris; parameters: dose 3 mg/kg, route oral; conditions: in vivo; outline: as §1
Rattus norvegicus [21] = species: Rattus norvegicus; assay: Inhibition of formalin induced paw pain in male SD rat; format: functional; conditions: Sprague-Dawley
Outline: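 Fasted male SD rats (4 weeks, 105–115 g), six per dose group; compound in 0.1% MC po at 0.3, 1, 3 and 10 mg/kg, 15 min before 50 μL of 2% formalin s.c. into right hindpaw plantar surface.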

[22] = Solubility in water at pH 7.4
Rattus norvegicus [23] = assay: Hyperalgesia in male SD rat administered 2 hrs after carrageenan injection, analgesia tested at 6 hrs; format: functional, Sprague-Dawley; outline: as §3
[24] = Metabolic stability by incubation with human liver microsomes; format: ADME, Microsome
Rattus norvegicus [25] = species: Rattus norvegicus; assay: Rotarod test in rat at 5 hrs; format: functional; conditions: Sprague-Dawley; outline: as §2
Rattus norvegicus [26] = assay: Inhibition of the licking and biting response at 20 mg/kg, po in rat by formalin paw antinociceptive assay; format: functional; conditions: Sprague-Dawley
Outline: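 Screening: fasted male SD rats (105–115 g), three per compound, 20 mg/kg po in 0.1% MC 15 min before 2% formalin (50 μL s.c., right hindpaw). Licking/biting scored 5 s per 30 s; percent inhibition reported for 2nd phase (15–30 min); positive control 5 mg/kg po each run.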

[27] = Half life at early phase in rat at 3 mg/kg, po; format: ADME, organism-based; parameters: dose 3 mg/kg, route oral; conditions: in vivo; outline: as §1
Rattus norvegicus [28] = assay: Toxicity in rat liver administered at 75 umol/kg, iv; format: organism-based; conditions: in vivo
Outline: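 Three male rats given 75 μmol/kg total iv in 75:25 PEG-400/saline as two 40-min infusions 12 h apart; serum taken 24 h after first infusion for bilirubin, SGOT, SGPT, creatine, GGT, albumin, glucose, BUN and ALP.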

[29] = Maximum concentration in dog at 3 mg/kg, po; format: ADME, organism-based, Canis lupus familiaris; parameters: dose 3 mg/kg, route oral; conditions: in vivo; outline: as §1

Sequence of Adenosine kinase (P55263 whole entry): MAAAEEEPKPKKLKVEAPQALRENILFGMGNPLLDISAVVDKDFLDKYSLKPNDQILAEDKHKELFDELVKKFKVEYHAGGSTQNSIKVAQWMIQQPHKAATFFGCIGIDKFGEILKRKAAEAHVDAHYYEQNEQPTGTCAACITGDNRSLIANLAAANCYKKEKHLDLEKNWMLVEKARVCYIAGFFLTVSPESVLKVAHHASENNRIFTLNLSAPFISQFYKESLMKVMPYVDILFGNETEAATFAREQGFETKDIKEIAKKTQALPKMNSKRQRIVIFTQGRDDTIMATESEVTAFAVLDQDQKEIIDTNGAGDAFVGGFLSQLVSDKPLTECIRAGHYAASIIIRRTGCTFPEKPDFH

- Vdss (Rattus norvegicus [1]): 3.3 L/kg
- bioavailability [2]: 128%
- IC50 (Adenosine kinase): 3 nM
- AUC at 24 h [3]: 981 ng·h/mL
- Tmax [4]: 0.3 h
- half-life [6]: 5.2 h
- Tmax [7]: 0.3 h
- AUC at 24 h [8]: 1490 ng·h/mL
- Cmax [13]: 660 ng/mL
- CL/F [14]: 56.7 mL/min/kg
- Vdss (Canis familiaris): 6.3 L/kg
- CL/F [16]: 35 mL/min/kg
- half-life [20]: 2 h
- solubility [22]: 32 µg/mL (≈ 75.6 µM)
- half-life [24]: 3.3 h
- half-life [27]: 0.3 h
- Cmax [29]: 518 ng/mL
SMILES: C[C@H]1O[C@@H](n2cc(-c3ccccc3)c3c(NCC(=O)NC4CC4)ncnc32)[C@H](O)[C@@H]1O
- ED50 (Callitrichinae): 0.9 mg/kg
- ED50 (Rattus norvegicus [5]): 102 mg/kg
- ED50 (Rattus norvegicus [9]): 6.5 mg/kg
- ED50 (Rattus norvegicus [10]): 4.1 mg/kg
- ED50 (Rattus norvegicus [11]): 3.8 mg/kg
- ED50 (Rattus norvegicus [12]): 2.6 mg/kg
- ED50 (Rattus norvegicus [15]): > 300 mg/kg
- ED50 (Rattus norvegicus [17]): 1.6 mg/kg
- Inhibition (Rattus norvegicus [18]): <50%
- ED50 (Rattus norvegicus [19]): > 300 mg/kg
- ED50 (Rattus norvegicus [21]): 2.5 mg/kg
- Inhibition (Rattus norvegicus [23]): <50%
- ED50 (Rattus norvegicus [25]): 62 mg/kg
- inhibition in vivo at 20 mg/kg (Rattus norvegicus [26]): 66%
- Activity (Rattus norvegicus [28]): Non-toxic
